# High-throughput results: PubChem BioAssay, Broad Institute
# Rows were chosen to be rich in hits. Some 3.7% of all compounds tested hit in one or more screens of this group.
# E-selectin induc = induces E-selectin expression in human endothelial cells. AID 686992. activation, % at 7.58 µM. 260,000 tested, 0.37% active. HUVEC E-selectin immunofluorescence imaging; normalized: neutral wells 0, TNF-alpha wells 100;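 active = mean E-selectin-positive cell signal at least 10% of the positive control, reached in at least 60% of replicates, without over 20% cell loss; inconclusive = no rule given, readout overlaps actives, possibly toxicity-flagged; inactive = the rest, including those meeting only one limit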
#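 Assay system: HUVEC, human umbilical vein endothelial cells / Amount: 3,000 HUVEC/well / Controls: TNF-alpha positive control, DMSO neutral control / Compound dosing: single concentration / Medium: EGM-2 over gelatin coat / Evaluation: percent E-selectin-positive cells / Signal: immunofluorescence imaging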
# FGF22 binding = shifts melting point of recombinant human FGF22. 340,000 tested, 1.5% active. Q9HCT0. AID 651658. activity (Tm shift, normalised), % at 9.99 µM. recombinant FGF22 thermal shift, SYPRO orange fluorescence; percent of sucrose octasulfate shift, DMSO zero;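 active = mean Tm shift, scaled 0 neutral to 100 positive control, at about 1.3% or above, every replicate too, limit read from the data; inconclusive = no clear call, values can overlap the other calls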
# Target sequence (Q9HCT0 whole entry, looked up): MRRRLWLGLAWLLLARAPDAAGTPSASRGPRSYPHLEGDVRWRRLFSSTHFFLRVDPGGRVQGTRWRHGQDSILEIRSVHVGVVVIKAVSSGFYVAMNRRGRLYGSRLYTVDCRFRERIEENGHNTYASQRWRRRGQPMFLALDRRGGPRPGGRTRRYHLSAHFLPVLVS
# F508del corr = correctors of CFTR F508del function in bronchial epithelial cells. CFBE cells, YFP halide quenching; stimulated with forskolin plus potentiator P3; % fluorescence drop versus neutral controls. activity (quench increase), % at 7.58 µM. 350,000 tested, 0.36% active;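 active = mean added fluorescence quench of at least 8% versus neutral control, with both replicates also reaching 8%; inconclusive = only one of the mean or replicate conditions met; inactive = mean below 8% and not both replicates reaching 8%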;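 note: cells transiently co-express mutant CFTR-F508del with the halide-sensitive YFP; corrector assay measuring rescue of mutant channel to the surface after 24 h compound exposure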
# ERAP1 inh = inhibitors of human ERAP1 aminopeptidase; recombinant ERAP1, Leu-AMC fluorescence, 60 min; AID 652197; Q9NZ08; 340,000 tested, 0.15% active; inhibition, % at 10.7 µM;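 active = mean replicate inhibition of at least 30%, or all replicates individually reaching that 30% level; inactive = mean below 30% and not every replicate reaching it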;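 note: 0% = neutral control wells and 100% = L-leucinethiol positive control wells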
# DENV2 CPE = protects cells from dengue virus 2 cytopathic effect; DENV2-infected cells, cytopathic effect rescue, plate reader; CPE inhibition, % at 9.99 µM; 350,000 tested, 1.7% active; AID 651640; in the data active = CPE inhibition above about 20%, passing the limit was not always enough; inconclusive = no clear call, values can overlap the other calls; tested in BHK-21 cells;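 note: 0% = median of neutral control wells and 100% = median of positive control wells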
# An asterisk follows results filed as active; ? = inconclusive; / = not tested or not shown.
SMILES,E-selectin induc,FGF22 binding,F508del corr,ERAP1 inh,DENV2 CPE
CCCCN1CC(COCc2ccccc2)Oc2cccc(N3CCCC3)c2S1(=O)=O (stereo not drawn),0,43*,3,3,3
CC(C)CCCN1CCN=C1Nc1ccccc1,0,0,3,1,27*
Cc1ccc(C)c(NC(=O)CCC(=O)N/N=C/c2ccc3c(c2)OCO3)c1,/,43*,/,10,2
C[C@H](CO)N1C[C@H](C)[C@@H](CN(C)Cc2ccc(C(F)(F)F)cc2)Oc2ccc(NC(=O)CCN3CCOCC3)cc2CC1=O,/,-1,-1,-3,?
Cc1noc(C)c1NC(=O)Nc1ccc2c(c1)CC(=O)N([C@@H](C)CO)C[C@@H](C)[C@@H](CN(C)S(=O)(=O)c1ccccc1)O2,-4,1,-2,2,5
O=C(N[C@H]1CC[C@H](CCNS(=O)(=O)c2cccc(Cl)c2)O[C@@H]1CO)c1ccccc1,-2,0,-2,2,6
O=C(O)c1ccc(CNS(=O)(=O)c2ccc(Oc3ccccc3Cl)cc2)cc1,0,0,-1,0,-2
CCCNC(=O)N1CC2(CN(C(=O)C3CC3)C2)c2c([nH]c3cc(OC)ccc23)[C@@H]1CO,0,0,0,0,5
COc1ccc(NC(=O)Nc2ccc3c(c2)CC(=O)N([C@@H](C)CO)C[C@H](C)[C@H](CN(C)S(=O)(=O)c2ccc(F)cc2)O3)cc1,0,0,0,0,13
Cc1cccn2c(=O)c3cc(C(=O)NCC4CCCO4)c(=N)n(Cc4cccnc4)c3nc12 (stereo not drawn),/,/,/,105*,/
Cc1noc(C)c1S(=O)(=O)N(C)C[C@H]1Oc2ccc(NC(=O)Nc3ccc4c(c3)OCO4)cc2C(=O)N([C@@H](C)CO)C[C@H]1C,0,0,0,-1,?
CC(=O)NC(c1cc(Cl)c2cccnc2c1O)C(C)C (stereo not drawn),0,0,3,-3,42*
C[C@@H]1CN([C@@H](C)CO)C(=O)c2cccc(NC(=O)c3ccncc3)c2O[C@H]1CN(C)C(=O)Nc1ccc(F)cc1,0,0,-1,2,15
CC(=O)Nc1cccc(-c2ccnc3c2CC(C)(C(=O)NCc2cccs2)O3)c1 (stereo not drawn),7,0,9.9*,1,2
O=C(C[C@@H]1C=C[C@H](NC(=O)c2ccncc2)[C@@H](CO)O1)NCc1ccncn1,4,/,4,1,-2
CCOC(=O)c1c(NC(=O)C(=O)N/N=C/c2ccccc2O)sc2c1CCCCC2,/,0,16*,5,5
Cc1noc(C)c1S(=O)(=O)N(C)C[C@@H]1OCCCC[C@@H](C)Oc2ccc(NC(=O)Nc3ccc(F)cc3)cc2C(=O)N([C@H](C)CO)C[C@H]1C,0,0,1,2,-3
CCCCn1c(N)c(N(CCC(C)C)C(=O)c2ccc3c(c2)OCO3)c(=O)[nH]c1=O,0,0,-1,-1,4
COc1cc(/C=C/C(=O)O)cc(S(=O)(=O)NCc2ccco2)c1OC,5,0,-2,9,1
CO[C@@H]1CN(C)C(=O)c2cc(NC(=O)c3nc4ccccc4s3)ccc2OC[C@H](C)NC[C@H]1C,0,0,-2,2,24*
Cc1ccc(OCC(=O)Nc2ccc(CN3CCCCC3)cc2)c(C)c1,/,0,8.3*,-3,-1
COc1ccc(S(=O)(=O)Nc2ccc3c(c2)C(=O)N([C@H](C)CO)C[C@@H](C)[C@H](CN(C)C(=O)Cc2ccccc2)OCCCC[C@H](C)O3)cc1,0,1,2,-3,5
C[C@@H]1CCCCO[C@H](CN(C)S(=O)(=O)c2cn(C)cn2)[C@@H](C)CN([C@H](C)CO)C(=O)c2cc(NC(=O)Nc3cccc4ccccc34)ccc2O1,0,1.7*,0,-2,5
C[C@H]1CN([C@@H](C)CO)S(=O)(=O)c2ccc(C3=CCCC3)cc2O[C@@H]1CN(C)S(=O)(=O)c1ccc(F)cc1,0,0,0,-2,69*
CCOP(=O)(c1ccccc1)C(O)c1ccc([N+](=O)[O-])cc1 (stereo not drawn),0,0,-1,-1,39*
SMILES,E-selectin induc,FGF22 binding,F508del corr,ERAP1 inh,DENV2 CPE
CCC(=O)Nc1ccc2c(c1)C(=O)N(C)C[C@@H](OC)[C@@H](C)CN(C(=O)COC)[C@H](C)CO2,0,0,-3,0,22*
O=C1C=C(c2ccc3ncccc3c2)C[C@@H](c2ccc3c(c2)OCO3)C1,1,0,9.8*,/,10
Cc1ccc(-c2ccc(CN3C(C(C)C)C(=O)N(Cc4cn(Cc5ccco5)nn4)CCS3(=O)=O)cc2)cc1 (stereo not drawn),/,0,1,-3,28*
O=C(/C=C/c1ccc([N+](=O)[O-])cc1)Oc1ccc(/C=N/NC(=O)c2ccncc2)cc1,/,0,2,2,-3
CCCCC(CCCCl)C(=O)Nc1ccccc1 (stereo not drawn),/,43*,1,3,/
CSC1=NCCN1S(=O)(=O)c1ccc(Cl)cc1,/,0,2,2,12
Cn1cc(CN(CCO)Cc2cccs2)c(-c2ccccc2F)n1,/,43*,-2,5,-2
CCSC1=NCCN1S(=O)(=O)c1ccccc1,/,44*,0,1,-3
COc1ccc(C(=O)N2CC(c3ccccc3)CC2=O)cc1 (stereo not drawn),83*,0,-1,/,0
C[C@H](O)[C@@H]1CN2CCc3ccc(-c4ccc5c(c4)OCO5)cc3[C@@H]2C[C@@H]1N(C)Cc1ccccc1,0,0,1,-1,3
Cn1cc(CN2CCN(CCc3ccccc3)C(CCO)C2)cn1 (stereo not drawn),/,44*,3,-2,-6
COc1cccc(CN2CCN(CCc3ccccc3)C(CCO)C2)c1OC (stereo not drawn),/,44*,3,-3,?
COc1cccc(-c2ccc3c(c2)[C@H]2[C@H](CCN2S(=O)(=O)c2cn(C)cn2)[C@@H](CO)N3)c1,1,0,-1,-1,98*
COc1cccc(-c2ccc([C@@H]3[C@@H](CO)N4CCCCN(C(=O)c5ccc(F)cc5)C[C@H]34)cc2)c1,0,0,3,0,43*
